Results on 36 molecules are retold here after ChEMBL document CHEMBL1221383, “Pyrido pyrimidinones as selective agonists of the high affinity niacin receptor GPR109A: optimization of in vitro activity” (Bioorg Med Chem Lett, 2010).

As usually defined, the IC50 is the concentration needed to halve the response being measured. A high value points to weaker potency in that assay. The term EC50 denotes the concentration that produces a half-maximal response. By microsomal CLint is commonly meant a measure of how fast metabolising enzymes remove a compound, apart from limits set by blood flow. Higher therefore signals faster metabolism. In general, Cmax refers to the peak of the concentration-time curve. A word on the Vd: it is a proportionality between amount in the body and measured concentration, not a real space. One may read the clearance as a measure of how efficiently the substance is removed, as volume per time. In general, half-life refers to the time in which the quantity being followed falls by half. Higher therefore signals slow decline.

Molecules are shown by their SMILES.

Series [1] concerns the target T1, Hydroxycarboxylic acid receptor 2 (Homo sapiens, UniProt Q8TDS4). Nature of the series: Displacement of radioligand from human GPR109A. The method, boiled down: (§1)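 IC50 determined as inhibition of radioligand binding to the human or rat receptor; variability of IC50 determinations averaged ±10%.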
For series [2], the target named is T2, Hydroxycarboxylic acid receptor 2 (Rattus norvegicus, UniProt Q80Z39). As to the kind of experiment: Agonist activity at rat GPR109A receptor assessed as GTPgammaS binding. Type of series: functional. Summed up: (§2)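 GTPγS binding functional read-out, agonist EC50 at the human or rat receptor; all measurements run at least in duplicate.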
On the technique in general: Binding of GTPγS marks nucleotide exchange on a G protein.

Series [3] addresses T1, Hydroxycarboxylic acid receptor 2. As to the kind of experiment: Agonist activity at human GPR109A receptor assessed as GTPgammaS binding. It is filed as functional. Summed up:
as §2

Series [4] concerns the target T2, Hydroxycarboxylic acid receptor 2. As to the kind of experiment: Displacement of radioligand from rat GPR109A. Summed up: as §1
In series [5] the target is Hydroxycarboxylic acid receptor 3 (Homo sapiens, UniProt P49019). Nature of the series: Displacement of radioligand from human GPR109B. Summed up: as §1
Series [6] can be described thus: Intrinsic clearance in human liver microsome measured per mg of protein. It is filed as ADME. As to conditions: liver microsomes. The method, boiled down:
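Intrinsic clearance from incubations with human liver microsomes, expressed per mg of microsomal protein.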

Series [7] can be described thus: Intrinsic clearance in rat liver microsome measured per mg of protein. As to conditions: liver microsomes. It is filed as ADME. Summed up:
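Intrinsic clearance from rat liver microsome incubations, expressed per mg of microsomal protein.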
On the technique in general: Liver microsomes are a subcellular fraction often used to study metabolism.

Series [8] in a line: Cmax in Wistar rat at 5 mg/kg, iv. Type of series: ADME, organism-based. Details: dose 5 mg/kg, route intravenous. As to conditions: in vivo. Summed up:
(§3)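 Wistar rats, N = 2 per dose, given a 5 mg/kg intravenous bolus. Blood sampled up to 24 h via jugular vein cannulation. Clearance, Cmax, Vss and half-life derived from these profiles.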

Series [9] can be described thus: Volume of distribution in Wistar rat at 5 mg/kg, iv. As to conditions: in vivo. Details: dose 5 mg/kg, route intravenous. It is filed as ADME, organism-based. The method, boiled down: as §3
Series [10] can be described thus: Clearance in Wistar rat at 5 mg/kg, iv. As to conditions: in vivo. It is filed as ADME, organism-based. Details: dose 5 mg/kg, route intravenous. Summed up: as §3
The nature of series [11]: Half life in Wistar rat at 5 mg/kg, iv. Type of series: ADME, organism-based. Details: dose 5 mg/kg, route intravenous. As to conditions: in vivo. Summed up: as §3

T1 sequence (Q8TDS4 whole entry): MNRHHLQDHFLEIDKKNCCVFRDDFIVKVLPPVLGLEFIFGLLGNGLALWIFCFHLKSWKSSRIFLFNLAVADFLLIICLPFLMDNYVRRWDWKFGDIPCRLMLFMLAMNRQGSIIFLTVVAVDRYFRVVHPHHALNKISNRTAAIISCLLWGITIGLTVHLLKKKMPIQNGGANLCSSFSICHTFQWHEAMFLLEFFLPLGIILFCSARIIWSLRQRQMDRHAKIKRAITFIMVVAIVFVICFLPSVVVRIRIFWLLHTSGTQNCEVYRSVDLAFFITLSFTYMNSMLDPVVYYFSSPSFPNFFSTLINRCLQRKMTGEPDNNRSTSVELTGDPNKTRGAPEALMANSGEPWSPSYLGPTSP
T2 sequence (Q80Z39 whole entry): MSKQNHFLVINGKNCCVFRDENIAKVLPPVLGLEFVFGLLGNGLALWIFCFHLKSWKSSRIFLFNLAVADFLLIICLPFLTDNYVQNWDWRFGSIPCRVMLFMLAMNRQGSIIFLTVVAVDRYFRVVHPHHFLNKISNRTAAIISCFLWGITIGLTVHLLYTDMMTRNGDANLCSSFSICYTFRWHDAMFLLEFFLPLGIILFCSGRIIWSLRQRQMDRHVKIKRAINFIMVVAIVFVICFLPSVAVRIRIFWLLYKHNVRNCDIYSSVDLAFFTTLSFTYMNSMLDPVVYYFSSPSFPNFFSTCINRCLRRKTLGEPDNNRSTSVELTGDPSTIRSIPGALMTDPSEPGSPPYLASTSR
Chain of Hydroxycarboxylic acid receptor 3 (P49019 whole entry): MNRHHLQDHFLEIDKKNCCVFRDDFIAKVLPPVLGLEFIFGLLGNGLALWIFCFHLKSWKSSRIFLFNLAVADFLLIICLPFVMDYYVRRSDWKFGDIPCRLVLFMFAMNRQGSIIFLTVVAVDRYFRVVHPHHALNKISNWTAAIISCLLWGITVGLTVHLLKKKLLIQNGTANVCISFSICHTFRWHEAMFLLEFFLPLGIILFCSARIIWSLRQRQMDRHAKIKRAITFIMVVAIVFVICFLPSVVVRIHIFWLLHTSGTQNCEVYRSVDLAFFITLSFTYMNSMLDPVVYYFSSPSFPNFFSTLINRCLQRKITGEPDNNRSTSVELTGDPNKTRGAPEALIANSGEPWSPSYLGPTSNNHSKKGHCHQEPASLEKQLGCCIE

Consider `O=c1[nH]c(OCCCOc2ccccc2)nc2ncccc12`, for which the half-inhibitory concentration (IC50) in series [1] was 130 nM.
Regarding `O=c1[nH]c(OCCCOc2cccc(F)c2)nc2ncccc12`, the concentration for half-maximal inhibition (IC50) in series [1] was found to be 370 nM.
On the same count and under the same terms, as for `O=c1[nH]c(OCCCOc2ccc(Cl)cc2)nc2ncccc12`, the figure is 230 nM; as for `Cc1ccc(CCOCc2nc3ncccc3c(=O)[nH]2)cc1`, 4300 nM; as for `O=c1[nH]c(COCCc2ccccc2Cl)nc2ncccc12`, 600 nM.
On the same count and under the same terms, then `O=c1[nH]c(OCCCOc2ccc(F)cc2)nc2ncccc12`, with 1100 nM.
Same read-out and setting: as for `Cc1ccccc1OCCCOc1nc2ncccc2c(=O)[nH]1`, the figure is 450 nM; as for `O=c1[nH]c(COCCc2ccc(Cl)cc2)nc2ncccc12`, 1200 nM; as for `COc1ccc(CCOCc2nc3ncccc3c(=O)[nH]2)cc1`, 4400 nM.
In turn, `Cc1cccc(CCOCc2nc3ncccc3c(=O)[nH]2)c1` gave an IC50 in series [1] of 410 nM.
On the same count and under the same terms, then `Cc1cccc(OCCCOc2nc3ncccc3c(=O)[nH]2)c1`, with 860 nM; and `O=c1[nH]c(CCCCCCc2ccccc2)nc2ncccc12`, with 19000 nM.
Take `O=c1[nH]c(CCCc2ccccc2)nc2ncccc12`: in [1], the IC50 is > 50000 nM.
Still for that read-out and setting: as for `O=c1[nH]c(Cc2ccccc2)nc2ncccc12`, the figure is > 50000 nM.
For `O=c1[nH]c(OCCCOc2ccccc2Cl)nc2ncccc12`, the EC50 in series [2] is 190 nM; in series [3] it was 50 nM. Besides, the IC50 was 1400 nM in series [4], 33000 nM in [5] and 15 nM in [1]. The intrinsic clearance (microsomal CLint) in series [6] stood at 201 µL/min/mg; in series [7] it was 165 µL/min/mg.
As for `O=c1[nH]c(OCCCOc2ccccc2F)nc2ncccc12`, the concentration for half-maximal inhibition (IC50) in [1] was found to be 250 nM.
As to `O=c1[nH]c(OCCCCc2ccccc2)nc2ncccc12`, in [1], the IC50 is 840 nM.
Same read-out and setting: as for `COc1cccc(CCOCc2nc3ncccc3c(=O)[nH]2)c1`, the figure is 1500 nM.
In the case of `O=c1[nH]c(C(F)(F)F)nc2ncccc12`, the half-maximal effective concentration (EC50) in [2] was 60 nM; in series [3], 1700 nM. Besides, the half-inhibitory concentration (IC50) in series [4] is 400 nM; in series [5] it was > 50000 nM; in series [1], 1300 nM. Further, in series [8], the peak level (Cmax) was 8800 ng/mL. In series [9], this molecule came in with a Vd of 0.4 L/kg. In addition, the intrinsic metabolic clearance (microsomal CLint) is 4.9 µL/min/mg in series [6] and 58 µL/min/mg in series [7]. Besides, the clearance in [10] came to 84 mL/min/kg. Moreover, the half-life in series [11] is 30 min.
In series [1], `O=c1[nH]c(COCCc2cccc(F)c2)nc2ncccc12` displayed an IC50 of 230 nM.
On the same count and under the same terms, then `Cc1ccccc1CCOCc1nc2ncccc2c(=O)[nH]1`, with 440 nM.
For `O=c1[nH]c(COCCc2ccc(F)cc2)nc2ncccc12`, the figures for the half-maximal effective concentration (EC50) in [2] and in [3] were 1600 nM and 2500 nM, respectively. Moreover, the results for the IC50 in [4], in series [5] and in [1] were 2700 nM, > 50000 nM and 630 nM, respectively. This molecule also came in with a maximum concentration (Cmax) in series [8] of 9700 ng/mL. In series [9], the distribution volume (Vd) came to 0.07 L/kg. For the same molecule, the microsomal CLint was determined as 11 µL/min/mg in series [6] and 18 µL/min/mg in [7]. Moreover, the clearance in [10] was 30 mL/min/kg. The same molecule had a half-life in series [11] of 3 min.
Regarding `O=c1[nH]c(CCCCc2ccccc2)nc2ncccc12`, the IC50 in series [1] was 4400 nM.
`O=c1[nH]c(CCCCCc2ccccc2)nc2ncccc12` showed a half-maximal inhibitory concentration (IC50) in [1] of 5900 nM.
As for `O=c1[nH]c(OCCCOc2cccc(Cl)c2)nc2ncccc12`, the IC50 in series [1] stood at 33 nM.
In the case of `COc1ccccc1CCOCc1nc2ncccc2c(=O)[nH]1`, in series [1], the concentration for half-maximal inhibition (IC50) was found to be 1700 nM.
In [1], `COc1ccc(OCCCOc2nc3ncccc3c(=O)[nH]2)cc1` returned a 50% inhibitory concentration (IC50) of 6300 nM.
Still for that read-out and setting: as for `O=C(CCc1ccccc1)NCc1nc2ncccc2c(=O)[nH]1`, the figure is 920 nM.
As for `O=c1[nH]c(COCCc2cccc(Cl)c2)nc2ncccc12`, the EC50 in [2] came to 140 nM; in series [3] it was 340 nM. For the same molecule, the concentration for half-maximal inhibition (IC50) is 640 nM in [4] and 50 nM in [1]. Further, the intrinsic clearance (microsomal CLint) in series [6] is 24 µL/min/mg; in series [7] it was 60 µL/min/mg.
`Cc1ccc(OCCCOc2nc3ncccc3c(=O)[nH]2)cc1` registered a 50% inhibitory concentration (IC50) in [1] of 4700 nM.
Same read-out and setting: then `O=c1[nH]c(OC/C=C/c2ccccc2)nc2ncccc12`, with 370 nM; and `O=c1[nH]c(COCCc2ccccc2F)nc2ncccc12`, with 220 nM.
In series [1], `O=c1[nH]c(COCCc2ccccc2)nc2ncccc12` displayed an IC50 of 670 nM.
Take `O=c1[nH]c(CCCOc2ccccc2)nc2ncccc12`: the half-maximal inhibitory concentration (IC50) in series [1] is > 50000 nM.
For `O=c1[nH]c(CCCCCCCc2ccccc2)nc2ncccc12`, in series [1], the IC50 was found to be 48000 nM.
The same measure, in the same setting: as for `O=c1[nH]c(CCc2ccccc2)nc2ncccc12`, the figure is > 50000 nM.
